# Screening data (PubChem BioAssay)
# CAL PDZ FP-1 – CAL PDZ peptide-binding inhibitors, primary screen, biochemical, fluorescence polarization, Cer-tagged CAL PDZ, HTS; inhibition, % at 20 µM; purified CAL PDZ, TMR-peptide fluorescence polarization, 1 h; hit rate 0.02% among 330,000; Golgi-associated PDZ and coiled-coil motif-containing protein (Homo sapiens), Q9HD26;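 active = highest replicate inhibition of at least 40%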;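 also: plate controls were DMSO neutral control wells for no effect and unlabeled competitor peptide control wells for full effect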
#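 material = purified tagged CAL PDZ domain construct (CerCALP) | buffer or medium = sodium phosphate/NaCl buffer pH 7.4 with TCEP, IgG, Thesit | reagent = TMR-labelled reporter peptide T*-PRC34 bound in PDZ groove | incubation = 1 h room-temperature incubation prior to read | measured by = fluorescence polarization (mP) | evaluation = percent inhibition from loss of millipolarization | control set = unlabelled peptide and DMSO controls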
# DENV2 CPE rescue – inhibitors of DENV2 cytopathic effect, primary screen, cell-based, plate reader, single concentration; DENV2-infected cells, cytopathic effect rescue; CPE inhibition, % at 9.99 µM; hit rate 1.7% among 350,000; AID 651640, 2012; in the data active = CPE inhibition above about 20%, passing the limit was not always enough; inconclusive = no clear call, values can overlap the other calls; tested in BHK-21 cells;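 also: 0% = median of neutral control wells and 100% = median of positive control wells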
# ERAP1 HTS inh – human ERAP1 aminopeptidase inhibitors, primary screen, biochemical, single point, plate reader; recombinant ERAP1, Leu-AMC fluorescence, 60 min; hit rate 0.15% among 340,000; inhibition, % at 10.7 µM;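 active = mean replicate inhibition of at least 30%, or all replicates individually reaching that 30% level; inactive = mean below 30% and not every replicate reaching it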;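 also: 0% = neutral control wells and 100% = L-leucinethiol positive control wells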
# S100A4 MyoIIA – inhibitors of S100A4-myosin IIA peptide binding, primary screen, biochemical, fluorescence polarization, TAMRA-MyoIIA peptide | inhibition, % at 10.7 µM | AID 652163, 2013 | Protein S100-A4 (Homo sapiens), P26447 | hit rate 0.14% among 360,000;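 active = mean inhibition of at least 70% across replicates, with every replicate also reaching that level; inconclusive = mean inhibition reaches 70% but some replicates fall short; inactive = mean inhibition below 70%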
# Target sequence (P26447 whole entry, looked up): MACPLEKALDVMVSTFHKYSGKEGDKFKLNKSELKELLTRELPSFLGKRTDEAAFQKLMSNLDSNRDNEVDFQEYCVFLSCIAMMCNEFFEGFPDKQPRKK
#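 System – human S100A4 monomer protein, biochemical binding assay · Buffer or medium – Calcium-containing HEPES buffer, pH 7.2 · Timing – 5 min between mix addition and reading · Also added – TAMRA-labelled myosin IIA heavy-chain peptide probe, 5 nM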
# SIRT5 inh – SIRT5 desuccinylase inhibitors, primary screen, biochemical, fluorescence imaging, single point, set 5. NAD-dependent protein deacylase sirtuin-5, mitochondrial (Homo sapiens), Q9NXA8. Purified SirT5, succinyl-peptide AMC, trypsin-coupled fluorescence. inhibition, % at 15 µM. hit rate 1.1% among 330,000; in the data active = inhibition above about 15%; inconclusive = no clear call, values can overlap the other calls
# Target sequence (Q9NXA8 whole entry, looked up): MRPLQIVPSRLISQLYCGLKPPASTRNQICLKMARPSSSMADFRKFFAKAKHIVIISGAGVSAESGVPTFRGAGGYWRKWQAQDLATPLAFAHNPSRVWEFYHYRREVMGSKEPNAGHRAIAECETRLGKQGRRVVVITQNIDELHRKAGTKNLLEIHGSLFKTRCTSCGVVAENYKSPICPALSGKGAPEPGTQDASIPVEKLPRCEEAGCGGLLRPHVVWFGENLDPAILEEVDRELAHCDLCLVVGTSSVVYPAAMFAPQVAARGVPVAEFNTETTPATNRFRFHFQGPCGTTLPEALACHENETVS
# CAL PDZ FP-2 – untagged CAL PDZ binding inhibitors, primary screen, biochemical, fluorescence polarization, HTS; AID 602252, 2012; inhibition, % at 24.9 µM; hit rate 0.92% among 300,000; purified CAL PDZ, TMR-peptide fluorescence polarization, 1 h;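 active = mean inhibition of at least 30% with at least half of replicates also reaching 30%; inconclusive = no clear call, values can overlap the other calls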;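 also: 0% = DMSO neutral control and 100% = excess unlabeled competitor peptide PRC23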
# Numbers without * were called inactive; ? = inconclusive; . = no result given; ! = a repeat was not active. The list is not random: actives were taken first. Their share in the collection is about 2.9%.
SMILES,CAL PDZ FP-1,DENV2 CPE rescue,ERAP1 HTS inh,S100A4 MyoIIA,SIRT5 inh,CAL PDZ FP-2
CCC(=O)N1CCc2cc(OC)c(OC)cc2C1COc1ccc(C(=O)OC)cc1 (centres undefined),-1,.,.,.,.,4
O=C(Nc1ccc(N2CCOCC2)c(S(=O)(=O)Nc2cc(Cl)ccc2Cl)c1)c1cccnc1,0,-4,.,-8,3,-7
COc1ccc(N(CC(=O)N2CCN(C)CC2)S(=O)(=O)c2cc(C)ccc2OC)cc1Cl,0,83*,-3,3,-1,-4
COC(=O)C1=C(C)N(Cc2ccc(Br)cc2)C(=S)NC1c1cccc(F)c1 (centres undefined),.,26*,1,0,0,.
CCc1ccc(NC(=O)c2cc(Br)ccc2Br)cc1,.,-5,-4,-4,0,.
COc1ccccc1-c1ccc([C@H]2[C@@H](C#N)N(C(=O)CN(C)C)[C@@H]2CO)cc1,.,1,-2,-11,2,.
COc1cc(OC)cc(C(=O)OC/C(O)=C(\C#N)c2nc3ccccc3[nH]2)c1,-1,60*,20,-2,-4,-9
Cc1c(NC2=CC(=O)CC(C)(C)C2)c(=O)n(-c2ccccc2)n1C,-1,-4,-4,-2,2,31*
O[C@H]1CN(CC2CCCCC2)[C@@H](c2ccc(Cl)cc2)C[C@@H]1n1cc(C2CC2)nn1,.,45*,28,0,8,.
O=C(C[C@H]1CC[C@@H](NC(=O)C2CCOCC2)[C@@H](CO)O1)NCc1ccncc1,.,3,0,3,-2,.
CC[C@H](C)C(=O)O[C@H]1C[C@@H](C)C=C2C=C[C@H](C)[C@H](CC[C@@H]3C[C@@H](O)CC(=O)O3)[C@H]21,0,36*!,0,1,0,-3
C[C@H](O)C#Cc1ccc([C@H]2[C@@H](CO)N3CCCCN(C(=O)Nc4ccccc4)C[C@@H]23)cc1,.,23*,-1,7,1,.
O=C(NN1C(=O)/C(=C/C=C/c2ccco2)SC1=S)c1ccccc1O,0,7,0,-8,46*,-1
O=C(CN1CCOCC1)N[C@@H]1CC[C@@H](CCNC(=O)C2CCCC2)O[C@@H]1CO,.,-6,0,2,5,.
C[C@H](CO)N1C[C@H](C)[C@@H](CN(C)Cc2ccc(Cl)c(Cl)c2)Oc2ccc(NC(=O)Cn3cnnn3)cc2C1=O,0,?,1,-26,7,-3
COCCNC(=O)C1CC2Cn3c(nc4cc(C)c(C)cc43)C2N1C (centres undefined),1,29*,-2,28,.,-2
C[C@@H]1CN([C@H](C)CO)C(=O)CCCn2cc(nn2)CO[C@@H]1CN(C)S(=O)(=O)c1ccc(Oc2ccccc2)cc1,.,0,0,0,-6,.
CCCn1c(N)c(C(=O)CN(C)CC(=O)Nc2cc(C)ccc2C)c(=O)[nH]c1=O,-2,51*,-1,-4,-7,-1
C[C@H]1CCCCO[C@H](CN(C)Cc2ccncc2)[C@@H](C)CN([C@@H](C)CO)C(=O)c2cc(N(C)C)ccc2O1,.,12,0,0,-3,.
O=c1c(O)cccc2cc(O)c(O)c(O)c12,1,-1,4,-4,33*,8
C/C=C/c1ccc2c(c1)O[C@@H](CN(C)C(=O)Nc1cc(F)ccc1F)[C@H](C)CN([C@@H](C)CO)S2(=O)=O,.,-3,1,-37,4,.
CC(C)CC#Cc1cnc2c(c1)C(=O)N([C@H](C)CO)C[C@H](C)[C@H](CN(C)Cc1cncnc1)O2,.,-2,0,15,-1,.
COc1ccccc1NC(=O)N[C@@H]1CC[C@H](CCNS(=O)(=O)c2ccc(Cl)cc2)O[C@@H]1CO,.,-6,-4,-3,26*,.
CCCN1C[C@H](C)[C@@H](OC)CN(C)C(=O)c2ccc(NC(=O)Nc3c(C)noc3C)cc2OC[C@H]1C,.,21*,3,3,2,.
O=C(N[C@@H]1CC[C@@H](CCNS(=O)(=O)c2ccc(Cl)cc2)O[C@@H]1CO)c1cccc(F)c1,.,-17,0,0,2,.
SMILES,CAL PDZ FP-1,DENV2 CPE rescue,ERAP1 HTS inh,S100A4 MyoIIA,SIRT5 inh,CAL PDZ FP-2
N#C[C@H]1[C@@H](c2ccccc2)[C@@H](CO)N1S(=O)(=O)Cc1ccccc1,.,65*,-2,-5,0,.
COc1ccc(CNC(=O)CN2CCN(c3ccccc3)CC2)cc1,0,0,7,-5,0,-7
COc1ccc(NC(=O)Nc2ccc3c(c2)[C@@H]2C[C@@H](CC(=O)N4CCCCC4)O[C@H](CO)[C@@H]2O3)cc1,.,0,-4,5,-2,.
Cc1cc(C(=O)N[C@H](c2ccccc2)[C@@]2(C)C[C@@H]2[C@@H](C)C(=O)Nc2ccc3ccccc3c2)no1,-3,?,0,-4,.,3
Cc1ccc(S(=O)(=O)N(C)C[C@@H]2Oc3ccc(NC(=O)Cc4ccccc4)cc3C(=O)N([C@H](C)CO)C[C@H]2C)cc1,.,4,1,0,-6,.
CCOC(=O)CN1NC2(CCCCCC2)NC1=S,0,3,35*,-6,-4,.
Cc1noc(C)c1-c1ccc(C(=O)Nc2cccc(C(F)(F)F)c2)c2occc12,.,-12,7,16,19*,.
COc1ccc(NC(=O)N(C)C[C@H]2OCCCC[C@@H](C)Oc3ccc(NC(=O)Nc4ccccc4)cc3C(=O)N([C@@H](C)CO)C[C@H]2C)cc1,.,5,-2,-4,6,.
C[C@@H]1CCCCO[C@@H](CN(C)C(=O)Nc2ccc3c(c2)OCO3)[C@H](C)CN([C@H](C)CO)C(=O)c2cc(NS(=O)(=O)c3ccc(Cl)cc3)ccc2O1,.,6,-7,-1,4,.
COc1ccc(CCNc2nc(-c3ccncc3)cs2)cc1OC,0,-3,.,3,-1,.
C[C@H](CO)N1C[C@H](C)[C@H](CN(C)Cc2ccc(-c3ccccc3)cc2)Oc2cc(C#CC(C)(C)O)ccc2S1(=O)=O,.,6,3,3,20*,.
C[C@H](CO)N1C[C@H](C)[C@@H](CN(C)C(=O)Nc2cccc3ccccc23)OCCCC[C@H](C)Oc2ccc(NS(=O)(=O)c3ccc(F)cc3)cc2C1=O,.,39*,-5,-4,13,.
O=C(C[C@H]1CC[C@@H]2[C@H](COC[C@H](O)CN2C(=O)c2ccncc2)O1)NCc1ccc(-c2ccccc2)cc1,.,20*,-3,14,0,.
